Here are results for two molecules from publication PMC6175042 (Journal of nuclear medicine : official publication, Society …, 2018).

The term tissue uptake denotes the percentage of the injected dose found per gram of tissue. Read a high tissue uptake as high uptake.

Data set [1] deals with αvβ3 integrin-positive SK-RC-52 xenograft tumours. The experiment in a line: Ex vivo biodistribution in mice with SK-RC-52 xenografts. The following applies: i.v. 0.5 nmol/mouse, 1 h post injection, n=5; for Tumour uptake, SK-RC-52: mean ± SD; for Tumour-to-blood ratio, SK-RC-52 / Tumour-to-duodenum ratio / Tumour-to-heart ratio / Tumour-to-kidneys ratio / Tumour-to-liver ratio / Tumour-to-lung ratio / Tumour-to-muscle ratio / Tumour-to-pancreas ratio / Tumour-to-spleen ratio / Tumour-to-stomach ratio: SK-RC-52. An outline of the steps:
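Female athymic BALB/c nu/nu mice (6–8 weeks) received 2x10^6 SK-RC-52 cells s.c. in the left flank. Cells were grown in RPMI 1640 with 10% FCS and 1% glutamine. The 68Ga-labelled test compound (15 MBq in 0.3 ml PBS with 0.5% BSA, pH 7.4) was injected via the tail vein into awake, heat-lamp-warmed mice. After CO2/O2 euthanasia, tissues were dissected, weighed and gamma-counted against 1% standards, giving %ID/g.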

Data set [2] can be described thus: Ex vivo biodistribution in mice with FaDu xenografts. The following applies: female, BALB/c nude (BALB/c nu/nu/Foxn1nu), mouse, salivary glands, iv, 0.5 nmol/mouse.
The test system of data set [3] is αvβ3 integrin-negative FaDu xenograft tumours (αvβ3 integrin expressed solely on neovasculature). Described as above. The note with it: i.v. 0.5 nmol/mouse, 1 h post injection, n=5; for Tumour uptake, FaDu: mean ± SD; for Tumour-to-blood ratio, FaDu / Tumour-to-duodenum ratio / Tumour-to-heart ratio / Tumour-to-kidneys ratio / Tumour-to-liver ratio / Tumour-to-lung ratio / Tumour-to-muscle ratio / Tumour-to-pancreas ratio / Tumour-to-spleen ratio / Tumour-to-stomach ratio: FaDu.

The next data set relates to αvβ3 integrin. The following applies: cited from earlier work.

Regarding `N=C(N)NCCC[C@@H]1NC(=O)[C@H](CCCCNC(=O)CCOCCOCCOCCOCCNC(=O)CCP(=O)(O)CN2CCN(CP(=O)(O)CCC(=O)NCCOCCOCCOCCOCCC(=O)NCCCC[C@@H]3NC(=O)[C@@H](Cc4ccccc4)NC(=O)[C@H](CC(=O)O)NC(=O)CNC(=O)[C@H](CCCNC(=N)N)NC3=O)CCN(CP(=O)(O)CCC(=O)NCCOCCOCCOCCOCCC(=O)NCCCC[C@@H]3NC(=O)[C@@H](Cc4ccccc4)NC(=O)[C@H](CC(=O)O)NC(=O)CNC(=O)[C@H](CCCNC(=N)N)NC3=O)CC2)NC(=O)[C@@H](Cc2ccccc2)NC(=O)[C@H](CC(=O)O)NC(=O)CNC1=O` (single isomer, unassigned) [^68Ga-TRAP-(RGD)3, metal not drawn], in data set [1], the “Tumour uptake, SK-RC-52” value is on record as 4.4±0.8 %ID/g; the “Tumour-to-blood ratio, SK-RC-52” value stood at 38.5±3.8; the Tumour-to-duodenum ratio is 1.4±0.4; the Tumour-to-heart ratio is 15.3±2.3. In data set [1], the Tumour-to-kidneys ratio turned out to be 1.1±0.1, the Tumour-to-liver ratio came out at 3.0±0.5, the Tumour-to-lung ratio is 4.8±0.9 and the Tumour-to-muscle ratio was found to be 20.9±3.6. Besides, in data set [1], the Tumour-to-pancreas ratio is 17.3±3.7, the Tumour-to-spleen ratio was 3.0±0.5 and the Tumour-to-stomach ratio was 3.0±0.7. In addition, the tissue uptake at 1 h in data set [2] is 0.7 ± 0.1 %ID/g. In data set [3], the “Tumour uptake, FaDu” value amounted to 1.0±0.2 %ID/g; the “Tumour-to-blood ratio, FaDu” value was determined as 5.8±0.9; the Tumour-to-duodenum ratio was 0.3±0.07; the Tumour-to-heart ratio was 4.4±1.4. Moreover, in data set [3], the Tumour-to-kidneys ratio is listed as 0.5±0.1, the Tumour-to-liver ratio was found to be 0.8±0.2, the Tumour-to-lung ratio was found to be 1.5±0.4 and the Tumour-to-muscle ratio came out at 4.8±1.2. Moreover, in data set [3], the Tumour-to-pancreas ratio stood at 4.6±1.0, the Tumour-to-spleen ratio is on record as 0.9±0.2 and the Tumour-to-stomach ratio was 0.8±0.2. For the same molecule, in the data set on αvβ3 integrin, the “Tumour targeting compared to monomeric RGD peptides” value is “improved tumour targeting”.
Turning to `C/C1=C/C(=O)N(O)CCC[C@H](NC(=O)CCC(=O)NCCCC[C@@H]2NC(=O)[C@@H](Cc3ccccc3)NC(=O)[C@H](CC(=O)O)NC(=O)CNC(=O)[C@H](CCCNC(=N)N)NC2=O)C(=O)OCC/C(C)=C\C(=O)N(O)CCC[C@H](NC(=O)CCC(=O)NCCCC[C@@H]2NC(=O)[C@@H](Cc3ccccc3)NC(=O)[C@H](CC(=O)O)NC(=O)CNC(=O)[C@H](CCCNC(=N)N)NC2=O)C(=O)OCC/C(C)=C\C(=O)N(O)CCC[C@H](NC(=O)CCC(=O)NCCCC[C@@H]2NC(=O)[C@@H](Cc3ccccc3)NC(=O)[C@H](CC(=O)O)NC(=O)CNC(=O)[C@H](CCCNC(=N)N)NC2=O)C(=O)OCC1` [^68Ga-FSC-(RGD)3, metal not drawn], in data set [1], the “Tumour uptake, SK-RC-52” value was 12.5±2.5 %ID/g; the “Tumour-to-blood ratio, SK-RC-52” value worked out at 30.7±8.1; the Tumour-to-duodenum ratio amounted to 1.5±0.4; the Tumour-to-heart ratio worked out at 12.4±3.2. In data set [1], the Tumour-to-kidneys ratio was 1.9±0.3, the Tumour-to-liver ratio is listed as 2.5±0.2, the Tumour-to-lung ratio is reported as 4.8±0.9 and the Tumour-to-muscle ratio was 17.2±3.2. Moreover, in data set [1], the Tumour-to-pancreas ratio came to 17.9±3.5, the Tumour-to-spleen ratio is listed as 2.6±0.5 and the Tumour-to-stomach ratio turned out to be 2.6±0.3. The same molecule came in with a tissue uptake at 1 h in data set [2] of 2.2 ± 0.3 %ID/g. In data set [3], the “Tumour uptake, FaDu” value is on record as 1.9±0.3 %ID/g; the “Tumour-to-blood ratio, FaDu” value came to 3.5±0.6; the Tumour-to-duodenum ratio is listed as 0.4±0.08; the Tumour-to-heart ratio is reported as 2.4±0.4. Besides, in data set [3], the Tumour-to-kidneys ratio worked out at 0.4±0.05, the Tumour-to-liver ratio was determined as 0.8±0.1, the Tumour-to-lung ratio is 0.9±0.1 and the Tumour-to-muscle ratio is 3.6±0.6. In addition, in data set [3], the Tumour-to-pancreas ratio is on record as 3.0±0.4, the Tumour-to-spleen ratio is reported as 0.6±0.06 and the Tumour-to-stomach ratio came to 0.6±0.1. In the data set on αvβ3 integrin, the “Tumour targeting compared to monomeric RGD peptides” value is listed as “improved tumour targeting”.
